ChEMBL document CHEMBL1156237, “Antiviral activity of benzimidazole derivatives. II. Antiviral activity of 2-phenylbenzimidazole derivatives” (Bioorg Med Chem, 2010)
Calls of active or inactive are those of the source.

Tested on: not listed separately
Experiment: Cytotoxicity against human MT4 cells after 96 hrs by MTT assay
Format: cell-based
Details: MT4 cells
Outline: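 Exponentially growing MT-4 cells at 1 × 10^5 cells/mL in RPMI-1640 with 10% FCS, exposed to serial compound dilutions at 37 °C, 5% CO2. Viability by MTT after 96 h; CC50 is the concentration reducing viability of mock-infected cells by 50%.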
`CCN(CC)CC(=O)Nc1ccc(-c2nc3cc(C(F)(F)F)ccc3[nH]2)cc1` showed a CC50 at 96 h of 8 µM. With `CC(=O)Nc1ccc(-c2nc3cc(C(F)(F)F)ccc3n2C)cc1` the CC50 at 96 h was 15 µM. With `COc1cc(OC)cc(-c2nc3cc(C(F)(F)F)ccc3[nH]2)c1` the CC50 at 96 h was 19 µM.

Tested on: Mammalian orthoreovirus 1
Experiment: Antiviral activity against Reovirus 1 3651 infected in BHK21 cells assessed as protection from virus-induced cytopathogenicity after 3 to 4 days by MTT method
Format: functional, organism-based
Details: BHK-21
In the case of `CC(=O)Nc1ccc(-c2nc3cc(C(F)(F)F)ccc3n2C)cc1`, the Activity is reported as “inactive”.

Tested on: not listed separately
Experiment: Selectivity index, ratio of CC50 for MDBK cells to EC50 for Bovine viral diarrhea virus NADL
Format: toxicity, cell-based
Details: cattle, read-out: Ratio CC50/EC50
In the case of `CCN(CC)CC(=O)Nc1ccc(-c2nc3cc(C(F)(F)F)ccc3[nH]2)cc1`, the selectivity ratio is reported as 6.5.

Tested on: Human alphaherpesvirus 1
Experiment: Antiviral activity against HSV1 KOS infected in african green monkey Vero cells after 3 days by plaque reduction assay
Format: functional, organism-based
Details: Human alphaherpesvirus 1, KOS, 72 h
Outline: (§1)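 Plaque reduction assay. Vero 76 cells at 2 × 10^5/well, grown overnight to confluence in D-MEM with 10% FBS. Infected 2 h with 50–100 PFU/well, unadsorbed virus removed. Overlay of D-MEM with 1% inactivated FBS and 0.75% methylcellulose, with or without serial compound dilutions. Incubated at 37 °C for 3 days (HSV-1 KOS, CVB-2 Ohio-1) or 5 days (RSV A2). Fixed and stained with crystal violet in 50% ethanol; plaques counted; EC50 by linear regression.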
Compound `CCN(CC)CC(=O)Nc1ccc(-c2nc3cc(C(F)(F)F)ccc3[nH]2)cc1` has an EC50 of 24 µM. For `CC(=O)Nc1ccc(-c2nc3cc(C(F)(F)F)ccc3n2C)cc1`, the EC50 was 49 µM. `COc1cc(OC)cc(-c2nc3cc(C(F)(F)F)ccc3[nH]2)c1` showed an EC50 greater than 100 µM.

Tested on: Coxsackievirus B2
Experiment: Antiviral activity against Human coxsackievirus B2 Ohio-1 infected in african green monkey Vero cells after 3 days by plaque reduction assay
Format: functional, organism-based, Coxsackievirus B2 (strain Ohio-1)
Details: Enterovirus B, Vero, 72 h
Outline: as §1
Compound `CCN(CC)CC(=O)Nc1ccc(-c2nc3cc(C(F)(F)F)ccc3[nH]2)cc1` has an EC50 greater than 24 µM. Compound `CC(=O)Nc1ccc(-c2nc3cc(C(F)(F)F)ccc3n2C)cc1` has an EC50 of 2.5 µM. `COc1cc(OC)cc(-c2nc3cc(C(F)(F)F)ccc3[nH]2)c1` gave an EC50 of 3 µM.

Tested on: Poliovirus 1
Experiment: Antiviral activity against Polio virus type1 Sabin strain Chat infected in african green monkey Vero cells after 2 days by plaque reduction assay
Format: functional, organism-based, Human poliovirus 1 strain Sabin
Details: Enterovirus C, 48 h
With `CCN(CC)CC(=O)Nc1ccc(-c2nc3cc(C(F)(F)F)ccc3[nH]2)cc1` the EC50 was greater than 24 µM. With `CC(=O)Nc1ccc(-c2nc3cc(C(F)(F)F)ccc3n2C)cc1` the EC50 was 14 µM. In the case of `COc1cc(OC)cc(-c2nc3cc(C(F)(F)F)ccc3[nH]2)c1`, the EC50 is reported as greater than 100 µM.

Tested on: not listed separately
Experiment: Selectivity index, ratio of CC50 for human MT4 cells to EC50 for Bovine viral diarrhea virus NADL
Format: toxicity, cell-based
Details: read-out: Ratio CC50/EC50
`CCN(CC)CC(=O)Nc1ccc(-c2nc3cc(C(F)(F)F)ccc3[nH]2)cc1` showed a selectivity ratio of 4.

Tested on: not listed separately
Experiment: Selectivity index, ratio of CC50 for african green monkey Vero cells to EC50 for Human coxsackievirus B2 Ohio-1
Format: toxicity, cell-based
Details: read-out: Ratio CC50/EC50
`CC(=O)Nc1ccc(-c2nc3cc(C(F)(F)F)ccc3n2C)cc1` gave a selectivity ratio greater than 40. Compound `COc1cc(OC)cc(-c2nc3cc(C(F)(F)F)ccc3[nH]2)c1` has a selectivity ratio greater than 33.

Tested on: not listed separately
Experiment: Selectivity index, ratio of CC50 for human MT4 cells to EC50 for Human coxsackievirus B2 Ohio-1
Format: toxicity, cell-based
Details: read-out: Ratio CC50/EC50
`CC(=O)Nc1ccc(-c2nc3cc(C(F)(F)F)ccc3n2C)cc1` gave a selectivity ratio of 6. In the case of `COc1cc(OC)cc(-c2nc3cc(C(F)(F)F)ccc3[nH]2)c1`, the selectivity ratio is reported as 6.3.

Tested on: not listed separately
Experiment: Cytotoxicity against BHK cells after 48 to 96 hrs by MTT assay
Format: cell-based, Mesocricetus auratus
Details: hamster
Outline: (§2)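 Cell seeding: MDBK at 6 × 10^5 cells/mL in MEM-E with 10% horse serum and 1 mM Na pyruvate; BHK at 1 × 10^6 cells/mL in MEM-E with 10% FBS. Serial compound dilutions, 37 °C, 5% CO2. Viability of mock-infected cells by MTT after 48–96 h; CC50 is the concentration reducing viability by 50%.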
Compound `CCN(CC)CC(=O)Nc1ccc(-c2nc3cc(C(F)(F)F)ccc3[nH]2)cc1` has a CC50 of 23 µM. With `CC(=O)Nc1ccc(-c2nc3cc(C(F)(F)F)ccc3n2C)cc1` the CC50 was greater than 100 µM. Work on `COc1cc(OC)cc(-c2nc3cc(C(F)(F)F)ccc3[nH]2)c1` yielded a CC50 greater than 100 µM.

Tested on: not listed separately
Experiment: Cytotoxicity against african green monkey Vero cells
Format: cell-based
Details: chlorocebus sabaeus
Outline: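 Vero 76 monolayers exposed to serial compound dilutions, run in parallel on the same 24-well plates as the plaque-reduction assays. CC50 is the concentration reducing viability of mock-infected cells by 50%.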
`CCN(CC)CC(=O)Nc1ccc(-c2nc3cc(C(F)(F)F)ccc3[nH]2)cc1` showed a CC50 of 24 µM. Compound `CC(=O)Nc1ccc(-c2nc3cc(C(F)(F)F)ccc3n2C)cc1` has a CC50 greater than 100 µM. In the case of `COc1cc(OC)cc(-c2nc3cc(C(F)(F)F)ccc3[nH]2)c1`, the CC50 is reported as greater than 100 µM.

Tested on: Vaccinia virus
Experiment: Antiviral activity against Vaccinia virus Elstree-Lister infected in african green monkey Vero cells after 3 days by plaque reduction assay
Format: functional, organism-based
Details: Orthopoxvirus vaccinia
With `CC(=O)Nc1ccc(-c2nc3cc(C(F)(F)F)ccc3n2C)cc1` the Activity was “inactive”.

Same assay, conditions: Orthopoxvirus vaccinia, 72 h
In the case of `COc1cc(OC)cc(-c2nc3cc(C(F)(F)F)ccc3[nH]2)c1`, the EC50 is reported as greater than 100 µM.

Tested on: Yellow fever virus
Experiment: Antiviral activity against Yellow fever virus 17D infected in BHK cells assessed as protection from virus-induced cytopathogenicity after 3 to 4 days by MTT method
Format: functional, organism-based
Details: not given
Compound `CCN(CC)CC(=O)Nc1ccc(-c2nc3cc(C(F)(F)F)ccc3[nH]2)cc1` has an EC50 of 7 µM. For `CC(=O)Nc1ccc(-c2nc3cc(C(F)(F)F)ccc3n2C)cc1`, the EC50 was greater than 100 µM. Compound `COc1cc(OC)cc(-c2nc3cc(C(F)(F)F)ccc3[nH]2)c1` has an EC50 greater than 100 µM.

Tested on: Respiratory syncytial virus
Experiment: Antiviral activity against RSV A2 infected in african green monkey Vero cells after 5 days by plaque reduction assay
Format: functional, organism-based
Details: not given
Outline: as §1
In the case of `CC(=O)Nc1ccc(-c2nc3cc(C(F)(F)F)ccc3n2C)cc1`, the Activity is reported as “inactive”.

Same assay, conditions: human respiratory syncytial virus, A2, Vero, 120 h
`COc1cc(OC)cc(-c2nc3cc(C(F)(F)F)ccc3[nH]2)c1` showed an EC50 of 10 µM.

Tested on: not listed separately
Experiment: Cytotoxicity against MDBK cells after 48 to 96 hrs by MTT assay
Format: cell-based, Bos taurus
Details: cattle, MDBK cells
Outline: as §2
`CCN(CC)CC(=O)Nc1ccc(-c2nc3cc(C(F)(F)F)ccc3[nH]2)cc1` showed a CC50 of 13 µM. `CC(=O)Nc1ccc(-c2nc3cc(C(F)(F)F)ccc3n2C)cc1` showed a CC50 of 46 µM. With `COc1cc(OC)cc(-c2nc3cc(C(F)(F)F)ccc3[nH]2)c1` the CC50 was greater than 100 µM.

Tested on: Bovine viral diarrhea virus 1
Experiment: Antiviral activity against Bovine viral diarrhea virus NADL infected in MDBK cells assessed as protection from virus-induced cytopathogenicity after 3 to 4 days by MTT method
Format: functional, organism-based, Bovine viral diarrhea virus 1-NADL
Details: Bovine viral diarrhea virus isolates and strains, MDBK
Outline: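 Cytopathogenicity protection assay. MDBK cells at 3 × 10^4/well, grown overnight to confluence. Infected with BVDV NADL at m.o.i. 0.01 in MEM-E with 0.5% inactivated FBS, 1 mM Na pyruvate and 1% kanamycin. Serial compound dilutions added after 1 h. After 3–4 days at 37 °C, viability read by MTT; EC50 is the concentration giving 50% protection.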
Work on `CCN(CC)CC(=O)Nc1ccc(-c2nc3cc(C(F)(F)F)ccc3[nH]2)cc1` yielded an EC50 of 2 µM. In the case of `CC(=O)Nc1ccc(-c2nc3cc(C(F)(F)F)ccc3n2C)cc1`, the EC50 is reported as greater than 46 µM. For `COc1cc(OC)cc(-c2nc3cc(C(F)(F)F)ccc3[nH]2)c1`, the EC50 was greater than 100 µM.

Tested on: Vesicular stomatitis virus
Experiment: Antiviral activity against VSV Indiana lab infected in african green monkey Vero cells after 2 days by plaque reduction assay
Format: functional, organism-based
Details: not given
With `CCN(CC)CC(=O)Nc1ccc(-c2nc3cc(C(F)(F)F)ccc3[nH]2)cc1` the Activity was “inactive”. For `CC(=O)Nc1ccc(-c2nc3cc(C(F)(F)F)ccc3n2C)cc1`, the Activity was “inactive”. With `COc1cc(OC)cc(-c2nc3cc(C(F)(F)F)ccc3[nH]2)c1` the Activity was “inactive”.

Tested on: Human immunodeficiency virus 1
Experiment: Antiviral activity against HIV1 3B infected in human MT4 cells assessed as protection from virus-induced cytopathogenicity after 4 days by MTT method
Format: functional, organism-based
Details: not given
Outline: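 MT-4 cells, 1 × 10^4/well in RPMI with or without serial compound dilutions, infected with HIV-1 IIIB, 100 CCID50 (m.o.i. 0.01). Protection from virus-induced cytopathogenicity read by MTT.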
In the case of `CCN(CC)CC(=O)Nc1ccc(-c2nc3cc(C(F)(F)F)ccc3[nH]2)cc1`, the Activity is reported as “inactive”. For `CC(=O)Nc1ccc(-c2nc3cc(C(F)(F)F)ccc3n2C)cc1`, the Activity was “inactive”. For `COc1cc(OC)cc(-c2nc3cc(C(F)(F)F)ccc3[nH]2)c1`, the Activity was “inactive”.
